Measured values published in ChEMBL document CHEMBL1828517, “Synthesis, evaluation and application of polycyclic fluorescent analogues as N-methyl-D-aspartate receptor and voltage gated calcium channel ligands” (Eur J Med Chem, 2011).
pIC50: −log10 of the molar value. Active and inactive are the calls of the source. The rule behind the calls is not given here.

What was measured:
[1] = tested on: Glutamate NMDA receptor (Rattus norvegicus); assay: Antagonist activity at NMDA receptor in Sprague-Dawley rat striatal synaptoneurosomes assessed as inhibition of NMDA/glycine-induced calcium flux at 100 uM by spectrofluorimetric analysis relative to control
[2] = biological target: T1, Glutamate NMDA receptor (Rattus norvegicus) (UniProt P35439+Q00959+Q00960+Q00961+Q62645+Q8VHN2+Q9R1M7); assay: Antagonist activity at NMDA receptor in Sprague-Dawley rat striatal synaptoneurosomes assessed as inhibition of NMDA/glycine-induced calcium flux at 100 uM by spectrofluorimetric analysis relative to control; format: functional
Method in brief: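 Male Sprague-Dawley rat brain synaptoneurosomes are loaded with Mag-Fura-2/Fura-2 AM (5 μM final) for 10 min at 37 °C and resuspended in Krebs-HEPES pH 7.4. Compounds at 100 μM (0.1% DMSO final) are preincubated 5 min at 37 °C. NMDA (100 μM) plus glycine (100 μM) is added at 10 s and ratiometric fluorescence is read. Results are % of the DMSO control, 3 preparations × 3 determinations.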

[3] = Antagonist activity at voltage gated calcium channel in Sprague-Dawley rat striatal synaptoneurosomes assessed as inhibition of KCl-induced calcium flux at 100 uM by spectrofluorimetric analysis relative to control; format: functional
Method in brief: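 Rat synaptoneurosomes loaded with Fura-2 AM (5 μM final, 10 min, 37 °C) in Krebs-HEPES pH 7.4. Compounds at 100 μM (0.1% DMSO) are preincubated 5 min at 37 °C. Depolarization is done at 10 s with KCl (140 mM) solution. Baseline is subtracted from peak fluorescence, the KCl-induced rise is taken as 100%, and inhibition is expressed relative to it.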

[4] = biological target: T1, Glutamate NMDA receptor (Rattus norvegicus); assay: Binding affinity to NMDA receptor in Sprague-Dawley rat striatal synaptoneurosomes at 100 uM after 30 mins by competition binding assay in presence of amantadine; format: protein-complex assay
Method in brief: (§1)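 Unloaded rat synaptoneurosomes (0.6 mg/ml) are resuspended in Krebs-HEPES at 37 °C and given the fluorescent ligand (100 μM) alone or with a competitor at 100 μM (DMSO <0.1%). NMDA (100 μM) plus glycine (100 μM) is added, followed by 30 min at 37 °C. The pellet is washed and resuspended, and fluorescence is read at 324/455 nm. Results are % of ligand-alone intensity; n = 9.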

[5] = biological target: T1, Glutamate NMDA receptor (Rattus norvegicus); assay: Binding affinity to NMDA receptor in Sprague-Dawley rat striatal synaptoneurosomes at 100 uM after 30 mins by competition binding assay in presence of MK-801; format: protein-complex assay
Method in brief: as §1

[6] = biological target: T1, Glutamate NMDA receptor (Rattus norvegicus); assay: Binding affinity to NMDA receptor in Sprague-Dawley rat striatal synaptoneurosomes at 100 uM after 30 mins by competition binding assay in presence of NGP1-01; format: protein-complex assay
Method in brief: as §1

Glutamate NMDA receptor = assay: Antagonist activity at NMDA receptor in Sprague-Dawley rat striatal synaptoneurosomes assessed as inhibition of NMDA/glycine-induced calcium flux by spectrofluorimetric analysis; format: functional
Method in brief: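 Fura-2 AM-loaded rat synaptoneurosomes in Krebs-HEPES pH 7.4 at 37 °C. Compound is preincubated 5 min at log-spaced concentrations. Calcium influx is triggered with NMDA (100 μM) plus glycine (100 μM) and measured by ratiometric spectrofluorimetry. The concentration-response is fitted to a four-parameter logistic equation; 3 preparations × 3 determinations.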

SMILES	inhibition (INH) [1] [%]	inhibition [2]	inhibition (INH) [3] [%]	inhibition [4]	inhibition [5]	inhibition [6]	pIC50 (Glutamate NMDA receptor)
CNc1ccccc1C(=O)OC12C3C4CC5C6C4C1C6C1(OCCCN12)C53 (configuration not stated)	86.41	12%	84.79	–	–	–	–
N#Cc1c2ccccc2cn1C12CC3CC(CC(C3)C1)C2	–	16%	–	–	–	–	–
CN(C)c1cccc2c(S(=O)(=O)NC34CC5CC(CC(C5)C3)C4)cccc12	–	21.9%	–	–	–	–	–
N#Cc1c2ccccc2cn1CCCNC12CC3CC(CC(C3)C1)C2	86.41	13.6%	45.92	–	–	–	–
OC12C3C4CC5C6C4C1C6C1(OCCCN21)C53 (configuration not stated)	77.29	22.7%	87.24	–	–	–	–
O=C(OC12C3C4CC5C6C4C1C6C1(OCCCN12)C53)c1n[nH]c2ccccc12 (configuration not stated)	77.89	13.6%	83.62	–	–	–	–
O=[N+]([O-])c1ccc(NC23CC4CC(CC(C4)C2)C3)c([N+](=O)[O-])c1	–	19.2%	–	–	–	–	–
CNc1ccccc1C(=O)NCCCNC12CC3CC(CC(C3)C1)C2	88.02	12%	87.91	–	–	–	–
CN(C)c1cccc2c(S(=O)(=O)NCCCNC34CC5CC(CC(C5)C3)C4)cccc12	62.97	37%	36.74	inactive	inactive	inactive	6.57
CNc1ccccc1C(=O)NC12CC3CC(CC(C3)C1)C2	–	inactive	–	–	–	–	–
O=C(NCCCNC12CC3CC(CC(C3)C1)C2)c1cc2ccccc2oc1=O	86.77	13.2%	67.99	–	–	–	–
O=C(NCCCNC12CC3CC(CC(C3)C1)C2)c1n[nH]c2ccccc12	95.19	inactive	86.91	–	–	–	–
NCCCNC12CC3CC(CC(C3)C1)C2	91	9.01%	89.3	–	–	–	–
N#CCCNC12CC3CC(CC(C3)C1)C2	–	19.3%	–	–	–	–	–
O=[N+]([O-])c1ccc(NCCCNC23CC4CC(CC(C4)C2)C3)c([N+](=O)[O-])c1	76.59	23.4%	88.5	–	–	–	–
O=C(NC12CC3CC(CC(C3)C1)C2)c1cc2ccccc2oc1=O	–	20.3%	–	–	–	–	–
O=C(NC12CC3CC(CC(C3)C1)C2)c1n[nH]c2ccccc12	83.7	16%	–	–	–	–	–
